{"source": "paper PMC5582369", "about": "(British Journal of Clinical Pharmacology, 2017)", "key": {"Na+/H+ exchange": {"system": "Na+/H+ exchange", "settings": "healthy volunteers, cited from earlier work"}, "NHE3": {"molecular_target": "T1, NHE3 (Homo sapiens, UniProt P48764)", "T1 sequence (P48764 26-834)": "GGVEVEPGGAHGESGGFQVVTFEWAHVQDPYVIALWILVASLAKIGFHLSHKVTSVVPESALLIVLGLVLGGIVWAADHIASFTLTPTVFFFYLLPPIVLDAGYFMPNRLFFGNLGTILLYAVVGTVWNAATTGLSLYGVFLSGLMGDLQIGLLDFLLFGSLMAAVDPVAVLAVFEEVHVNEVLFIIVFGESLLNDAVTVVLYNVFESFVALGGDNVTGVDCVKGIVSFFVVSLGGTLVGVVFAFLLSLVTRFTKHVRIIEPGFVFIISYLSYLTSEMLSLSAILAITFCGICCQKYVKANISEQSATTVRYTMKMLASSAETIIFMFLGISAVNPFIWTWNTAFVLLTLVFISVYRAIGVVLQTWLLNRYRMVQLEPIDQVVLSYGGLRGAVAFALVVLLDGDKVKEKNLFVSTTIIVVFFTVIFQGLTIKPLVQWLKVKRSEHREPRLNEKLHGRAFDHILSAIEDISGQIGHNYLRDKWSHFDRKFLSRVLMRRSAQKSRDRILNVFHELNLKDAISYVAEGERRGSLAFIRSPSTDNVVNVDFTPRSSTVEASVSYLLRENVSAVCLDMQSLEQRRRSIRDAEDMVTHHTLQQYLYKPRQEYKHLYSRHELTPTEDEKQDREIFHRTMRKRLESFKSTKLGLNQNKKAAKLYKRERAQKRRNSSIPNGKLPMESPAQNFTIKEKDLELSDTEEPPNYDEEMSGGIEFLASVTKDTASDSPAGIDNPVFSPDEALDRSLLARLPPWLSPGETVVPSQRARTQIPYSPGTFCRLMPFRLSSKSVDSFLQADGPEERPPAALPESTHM", "assay": "Stool frequency and consistency", "format": "in vivo, healthy volunteers (human)", "settings": "mean ± SD over overall tenapanor 15 mg b.i.d. dosing period; day –1: 3.7 ± 1.0"}, "[1]": {"assay": "Tenapanor plasma concentration", "format": "in vivo, healthy volunteers (human)", "settings": "tenapanor 15 mg b.i.d., day 5", "procedure,_shortened": "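Blood was drawn predose and 1, 2 and 4 h after the day-5 morning dose of the test compound (15 mg twice daily from day 1). Plasma was extracted liquid–liquid with a deuterated internal standard, evaporated under nitrogen and reconstituted. Analysis was by LC-MS/MS, validated over 0.500–100 ng ml–1, with a lower limit of quantitation of 0.5 ng ml–1.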"}, "[2]": {"assay": "Safety and tolerability assessments", "format": "in vivo, healthy volunteers (human)", "procedure,_shortened": "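Healthy adults (18–50 y, BMI 18–30 kg m–2, 50–100 kg) got the oral test compound 15 mg twice daily for 4 days, then a single 15 mg dose with a 500 mg probe cephalosporin on day 5, 5–10 min before standardized meals. Adverse events were monitored from screening to follow-up, 7–10 days after the last dose. Vital signs, ECGs, physical exams and clinical labs were also collected.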"}, "[3]": {"assay": "Cefadroxil plasma pharmacokinetics, phase 1 two-period crossover study", "format": "in vivo, healthy volunteers (human)"}, "PepT1": {"system": "PepT1", "settings": "in vitro; cited from earlier work"}, "[4]": {"settings": "whole study, all AEs occurred in the tenapanor treatment period"}}, "data": [{"smiles": "N=C(N)NC(=O)c1nc(Cl)c(N)nc1N", "note": "[Amiloride]", "values": [{"measurement": "Effect on gastrointestinal uptake of amoxicillin", "setting": "Na+/H+ exchange", "result": "decrease the gastrointestinal uptake"}, {"measurement": "Effect on amoxicillin absorption in the gut", "setting": "Na+/H+ exchange; jejunal perfusion with amiloride and amoxicillin", "result": "did not affect amoxicillin absorption"}]}, {"smiles": "CN1Cc2c(Cl)cc(Cl)cc2[C@H](c2cccc(S(=O)(=O)NCCOCCOCCNC(=O)NCCCCNC(=O)NCCOCCOCCNS(=O)(=O)c3cccc([C@@H]4CN(C)Cc5c(Cl)cc(Cl)cc54)c3)c2)C1", "note": "[Tenapanor]", "values": [{"measurement": "BSFS score (stool consistency)", "setting": "NHE3", "result": "5.4 ± 1.2"}, {"measurement": "Detection of tenapanor in plasma", "setting": "[1]", "result": "not detected in plasma"}, {"measurement": "Serious AEs or discontinuations due to AEs", "setting": "[2]; during the study, 28 volunteers", "result": "No serious AEs or discontinuations due to AEs"}, {"measurement": "Tolerability", "setting": "[2]; tenapanor 15 mg b.i.d., 28 volunteers", "result": "generally well tolerated"}, {"measurement": "Abdominal distension (n volunteers)", "setting": "[2]; [4]", "result": 4}, {"measurement": "Abdominal pain (n volunteers)", "setting": "[2]; [4]", "result": 4}, {"measurement": "Abnormal gastrointestinal sounds (n volunteers)", "setting": "[2]; [4]", "result": 3}, {"measurement": "Diarrhoea (n volunteers)", "setting": "[2]; [4]", "result": 2}, {"measurement": "Flatulence (n volunteers)", "setting": "[2]; [4]", "result": 2}]}, {"smiles": "CC1=C(C(=O)O)N2C(=O)[C@@H](NC(=O)[C@H](N)c3ccc(O)cc3)[C@H]2SC1", "note": "[Cefadroxil]", "values": [{"measurement": "t½ (apparent terminal half-life) of cefadroxil", "setting": "[3]; cefadroxil 500 mg alone, geometric mean (GCV, %), n = 28", "result": "2.0 (11.1) h"}, {"measurement": "Tmax", "setting": "[3]; human, plasma, oral, 500 mg", "result": 1.5, "unit": "h"}, {"measurement": "Affinity for PepT1", "setting": "PepT1", "result": "moderate affinity"}]}]}
